Screens as filed in PubChem BioAssay.
Only some compounds are listed: those with a hit (about 2.5% of all), similar ones and a draw of the others.
FGF22 binding: shifts melting point of recombinant human FGF22. Q9HCT0. recombinant FGF22 thermal shift, SYPRO orange fluorescence; percent of sucrose octasulfate shift, DMSO zero. activity (Tm shift, normalised), % at 9.99 µM. hit rate 1.5% among 340,000. AID 651658;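 active = mean Tm shift, scaled 0 neutral to 100 positive control, at about 1.3% or above, every replicate too, limit read from the data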
Target sequence (Q9HCT0 whole entry, looked up): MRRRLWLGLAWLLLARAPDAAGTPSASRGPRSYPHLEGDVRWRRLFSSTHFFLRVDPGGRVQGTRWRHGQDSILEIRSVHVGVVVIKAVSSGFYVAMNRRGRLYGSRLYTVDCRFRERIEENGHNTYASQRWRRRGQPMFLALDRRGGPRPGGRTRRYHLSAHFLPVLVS
E-selectin induc: induces E-selectin expression in human endothelial cells. P16581. HUVEC E-selectin immunofluorescence imaging; normalized: neutral wells 0, TNF-alpha wells 100. activation, % at 7.58 µM. hit rate 0.37% among 260,000;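 active = mean E-selectin-positive cell signal at least 10% of the positive control, reached in at least 60% of replicates, without over 20% cell loss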
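Material: HUVEC primary endothelial cells; Amount: 3,000 cells per well; Dosing: single concentration; Medium: EGM-2 growth medium on 0.1% gelatin-coated wells; Read-out basis: percent E-selectin-positive cells; Signal: immunofluorescence imaging; Control set: TNF-alpha, DMSO.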
SIRT5 block: blocks human SIRT5 desuccinylation of peptide; inhibition, % at 15 µM; Purified SirT5, succinyl-peptide AMC, trypsin-coupled fluorescence; hit rate 1.1% among 330,000; Q9NXA8; AID 652115; in the data active = inhibition above about 15%
Target sequence (Q9NXA8 whole entry, looked up): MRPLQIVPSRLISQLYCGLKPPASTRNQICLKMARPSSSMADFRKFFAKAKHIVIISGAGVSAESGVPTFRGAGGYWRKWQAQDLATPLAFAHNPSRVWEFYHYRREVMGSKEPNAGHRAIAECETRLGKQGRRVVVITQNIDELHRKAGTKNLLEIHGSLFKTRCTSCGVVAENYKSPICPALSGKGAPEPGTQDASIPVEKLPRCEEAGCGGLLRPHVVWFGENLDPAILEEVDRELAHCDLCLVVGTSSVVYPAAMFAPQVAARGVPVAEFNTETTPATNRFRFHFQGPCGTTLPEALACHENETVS
S100A4 MyoIIA: S100A4-myosin IIA interaction inhibition | S100A4/TAMRA-MyoIIA peptide fluorescence polarization | AID 652163 | hit rate 0.14% among 360,000 | inhibition, % at 10.7 µM | P26447;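 active = mean inhibition of at least 70% across replicates, with every replicate also reaching that level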
Target sequence (P26447 whole entry, looked up): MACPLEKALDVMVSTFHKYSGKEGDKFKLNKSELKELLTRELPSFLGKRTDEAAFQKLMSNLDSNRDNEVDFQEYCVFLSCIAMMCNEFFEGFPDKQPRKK
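Test system – S100A4 monomer (human) · Compound – single-point compound testing · Schedule – 5 min incubation before reading · Probe or stimulus – TAMRA-labelled myosin IIA heavy-chain peptide probe, 5 nM · Benchmarks – neutral control DMSO, positive control TFP · Medium – Calcium-containing HEPES buffer, pH 7.2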
miR122 inh: inhibitors of miR-122 in Huh7 cells; activation (reporter increase), % at 12.5 µM; hit rate 0.3% among 340,000; AID 602342; Huh7 miR-122 Renilla luciferase sensor, 48 h; neutral wells = 0, positive control = 100;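 active = mean replicate activation score at least 90 and every replicate individually at or above 90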;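 also: higher luciferase means less miR-122 activity so hits act as miR-122 inhibitors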
* marks the source's active call; other numbers are inactive results; ? = inconclusive; · = no result shown; ! = a repeat was not active; [ ] = dose if it differs, or a comment.

SMILES	FGF22 binding	E-selectin induc	SIRT5 block	S100A4 MyoIIA	miR122 inh
CN(C)C1(CNC(=O)C2CCN(S(=O)(=O)c3cc(Cl)ccc3Cl)CC2)CCCCC1	0	70*	-2	1	-3
CO[C@@H]1CN(C)C(=O)c2ccc(NC(=O)C3CCOCC3)cc2OC[C@H](C)N(C(C)=O)C[C@@H]1C	0	0	·	10	·
COc1cc(S(=O)(=O)Nc2ccc(C)cc2)ccc1N=Cc1c(C)c(C#N)c(=O)n(C)c1O	42	·	1	80*	13
CC(C)C#Cc1cnc2c(c1)C(=O)N([C@@H](C)CO)C[C@@H](C)[C@H](CN(C)Cc1ccccn1)O2	·	0	21*	-4	·
O=C(CCS(=O)(=O)c1ccccc1)N1CCN(c2ccccc2F)CC1	0	1	-2	8	·
COC(=O)[C@@H]1[C@@H](CO)[C@@H]2Cn3c(ccc(-c4ccccc4)c3=O)[C@@H]2N1C(=O)CC1CC1	-1	-1	-7	76*	·
C[C@@H]1CCCCO[C@H](CN(C)S(=O)(=O)c2cn(C)cn2)[C@@H](C)CN([C@H](C)CO)C(=O)c2cc(NC(=O)Nc3ccc(C(F)(F)F)cc3)ccc2O1	0	0	·	·	2[16.7 µM]
C/C=C/c1ccc2c(c1)O[C@@H](CN(C)C(=O)c1ccc3c(c1)OCO3)[C@@H](C)CN([C@@H](C)CO)S2(=O)=O	0	0	-1	14	0[16.7 µM]
COc1ccccc1CNS(=O)(=O)c1ccc(-c2cc(C)no2)cc1	0	·	-1	-2	?
C[C@H]1CN([C@@H](C)CO)C(=O)c2cc(NC(=O)C3CCCCC3)ccc2O[C@@H]1CN(C)Cc1ccc2c(c1)OCO2	0	0	2	-11	-1[16.7 µM]
CN1c2ccsc2C(O)=C(C(=O)Nc2ccccc2)S1(=O)=O	·	·	·	·	7
CCOC(=O)c1c(-c2ccc(C)cc2)csc1NC(=O)CCN1CC(C)OC(C)C1 (stereo not given)	0	0	20*	1	-2
O=C(O)c1cccc2cc(-c3ccccc3)oc(=O)c12	0	0	-7	2	-10
CCC(=O)Nc1ccc2c(c1)OC[C@H](C)N(Cc1ccccc1OC)C[C@H](C)[C@@H](OC)CN(C)C2=O	0	0	3	4	·
COc1ccccc1NC(=O)c1ccc(S(=O)(=O)N2CCOCC2)cc1	·	·	·	·	-2
C[C@H]1CN([C@@H](C)CO)S(=O)(=O)c2ccc(Br)cc2O[C@@H]1CN(C)C	0	0	-5	-4	1[16.7 µM]
C[C@@H]1CCCCO[C@H](CN(C)Cc2ccc3c(c2)OCO3)[C@H](C)CN([C@@H](C)CO)C(=O)c2cc(NC(=O)C3CCCCC3)ccc2O1	0	0	0	-14	-6[16.7 µM]
COC(=O)[C@@]1(Cc2ccc(F)cc2)[C@H]2c3cc(C(=O)N(C)C)n(Cc4ccc(C)o4)c3C[C@H]2CN1C(=O)c1ccccc1	0	86*	·	-3	·
O=C(CCl)Nc1cn(-c2ccccc2)nc1-c1ccccc1	43*	·	-5	-7	·
Cc1ccc(COc2ccc(/C=N/O)cc2)cc1	0	107*	-4	1	·
Cc1ccc2nc(N)nnc2c1	0	0	2	-5	·
O=C(N/N=C/c1ccc([N+](=O)[O-])o1)c1ccncc1	0	0	2	-8	-5
Cc1noc(C)c1S(=O)(=O)Nc1ccc2c(c1)C(=O)N([C@@H](C)CO)C[C@H](C)[C@H](CN(C)S(C)(=O)=O)O2	0	-4	-1	12	0[16.7 µM]
Cn1cccc1C(=O)c1cccc([N+](=O)[O-])c1	0	0	17*	-1	-2
O=C(Cc1ccc(Cl)cc1)NCC(=O)N1CCC2(CC1)NCCc1[nH]cnc12	43*	0	·	2	5
SMILES	FGF22 binding	E-selectin induc	SIRT5 block	S100A4 MyoIIA	miR122 inh
CCOC(=O)C1C(c2cccs2)NC(=O)NC1(O)C(F)(F)F (stereo not given)	0	·	17*	-10	2
Cc1ccc(NCCCCO)cc1C	0	142*	1	-24	4
CC(C)NC(=O)Nc1ccc2c(c1)C(=O)N([C@H](C)CO)C[C@H](C)[C@@H](CN(C)Cc1ccc(Cl)c(Cl)c1)O2	0	2	24*	-18	-2[16.7 µM]
CO[C@H]1CN(C)C(=O)c2cc(NC(C)=O)ccc2OC[C@H](C)N(Cc2ccccn2)C[C@H]1C	0	0	2	141*	-3[16.7 µM]
Cc1ccc(N2NC(=O)/C(=C/c3ccc(-c4ccc(Cl)c(C(=O)O)c4)o3)C2=O)cc1	0	1	5	-3	2
Cn1c(=O)cc2c3c(c(N4CCCCC4)ccc31)C(=O)c1ccccc1-2	0	·	-4	103*	-4
CN(C)CC(=O)Nc1ccc2c(c1)[C@@H]1C[C@H](CC(=O)NCc3cc(F)ccc3F)O[C@@H](CO)[C@@H]1O2	0	0	1	19	3[16.7 µM]
C[C@@H]1CCCCO[C@@H](CN(C)Cc2ccc(Cl)c(Cl)c2)[C@H](C)CN([C@H](C)CO)C(=O)c2cc(N(C)C)ccc2O1	-1	0	-2	11	-8[16.7 µM]
C[C@@H]1CCCCO[C@H](CN(C)Cc2ccc(C(F)(F)F)cc2)[C@H](C)CN([C@H](C)CO)C(=O)c2cc(NS(=O)(=O)c3ccc(F)cc3)ccc2O1	-1	0	17*	-8	-11[16.7 µM]
C[C@H](CO)N1C[C@H](C)[C@@H](CN(C)Cc2ccccn2)Oc2ncc(Br)cc2C1=O	0	-1	25*!	0	-4
Cc1ccc(/C=N/NC(=O)c2cc(C3CC3)nc3ccccc23)o1	43*	·	-1	6	21
CC(=O)NNC(=O)c1sc(=S)n2c1[nH]c(=O)c1sccc12	43*	0	1	0	·
CO[C@H]1CN(C)C(=O)c2cc(NC(=O)C3CCC3)ccc2OC[C@@H](C)N(Cc2ccccn2)C[C@H]1C	·	0	·	·	·
CC(=O)N(c1ccc2oc(=O)sc2c1)S(=O)(=O)c1ccc(C(=O)O)cc1	0	·	20*	-2	·
CCCN1[C@H](C(=O)N(C)C)[C@@H](CO)[C@@H]2Cn3c(ccc(C4=CCCCC4)c3=O)[C@@H]21	·	0	0	42	·
COc1ccc(CN(C)C[C@@H]2Oc3ccc(NC(=O)Nc4ccc(F)cc4)cc3CC(=O)N([C@@H](C)CO)C[C@@H]2C)cc1	-1	62*	2	4	-2[16.7 µM]
Cn1nc2c(c1C(=O)N1CCCC(C(=O)c3cc(F)ccc3F)C1)CCCC2 (stereo not given)	43*	·	-1	-5	·
